Assay results: article PMC7114262 (Antiviral Research, 2005)

Columns and labels:
[1] = Cytotoxicity, tetrazolium dye assay, static HEL monolayers; assay type: cell-based, human; details: human, static (confluent, serum-starved) HEL fibroblast monolayers
In short: (§1)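 Confluent HEL fibroblasts serum-starved 48 h, then exposed to a range of compound concentrations without virus or methylcellulose. After 72 h, viability read by tetrazolium colorimetric dye at 470 nm, as a percentage of DMSO-matched control wells. CC50 obtained by linear regression of percent inhibition against concentration, reported as mean ± standard deviation of quadruplicate experiments.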

[2] = Cytotoxicity, tetrazolium dye assay, growing HEL monolayers; assay type: cell-based; details: human, growing HEL fibroblast monolayers
In short: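 Cytotoxicity in growing HEL fibroblasts: cells not serum-starved, about 10% confluent when compound was added. Viability read by tetrazolium colorimetric dye after 72 h of exposure, as absorbance at 470 nm relative to DMSO-matched control wells. CC50 obtained by linear regression of percent inhibition versus concentration, reported as mean ± standard deviation of quadruplicate experiments.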

Static HEL fibroblasts = assay: Cytotoxicity, tetrazolium dye assay, static HEL monolayers; assay type: cell-based, human; details: 20 μM (5.4 μg/ml) baicalein, 50 μM (13.5 μg/ml) genistein
In short: as §1

[3] = system: HCMV proteins (IE1-72, IE2-86, UL84, UL94); assay: Western blot / immunoprecipitation of HCMV proteins in infected HEL cells; assay type: cell-based, human cytomegalovirus
NF-κB = assay: EMSA of HCMV-mediated NF-κB activation; assay type: cell-based, human; details: 24 hpi; 20 μM baicalein, 50 μM genistein
HCMV DNA [4] = assay: Reversibility of antiviral effect after drug removal; assay type: cell-based, human cytomegalovirus; details: drug removed at 72 hpi; 20 μM baicalein, 50 μM genistein
In short: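 HEL cells infected with HCMV in presence of compound (20 or 50 μM) for 72 h. Medium then replaced with drug-free medium and replication allowed for a further 72 h. Viral DNA measured at 24 h intervals by 32P-probe dot blot hybridization; experiment reproduced twice.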

[5] = system: cdk2, cyclin E, p53, and PCNA; assay: Immunoblot of HCMV-induced cell cycle regulatory proteins; assay type: cell-based, human; details: 24 hpi; 50 μM ganciclovir, 20 μM baicalein, 50 μM genistein
In short: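 Confluent, serum-starved HEL cells given compound (20 or 50 μM final; 50 μM ganciclovir control) from 1 h before and throughout HCMV infection. Harvested at 24 hpi in SDS sample buffer and run on 8–10% SDS-PAGE. Immunoblotted for cdk2, cyclin E, p53 and PCNA (milk block, primary overnight at 4 °C, HRP secondary, ECL). Bands quantified by densitometry of scanned films.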

EGFR = EGFR (Homo sapiens, UniProt P00533); assay: HCMV-mediated EGFR tyrosine phosphorylation; assay type: cell-based; details: shortly after infection; 20 μM baicalein, 50 μM genistein
[6] = system: HCMV tegument protein pp65; assay: HCMV nuclear translocation, pp65 fluorescence microscopy; assay type: cell-based, human cytomegalovirus; details: 6 hpi; 20 μM baicalein, 50 μM genistein
In short: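 Confluent HEL fibroblasts on chamber slides, serum-starved overnight and chilled on ice. Ice-cold compound-containing or plain DMEM added 10 min before infection with HCMV at 2–5 pfu/cell ± compound: 1 h at 4 °C, then 1 h at 37 °C. Cells washed and kept 5 h at 37 °C ± compound. Methanol-fixed at −20 °C, stained with anti-pp65 (1:1000), fluorescein secondary (1:500) and DAPI; nuclear pp65 examined at 6 hpi.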

HCMV DNA [7] = assay: HCMV DNA assay; assay type: cell-based, human cytomegalovirus
In short: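 Confluent HEL cells serum-starved 48 h, then infected with HCMV at 2–5 pfu/cell with or without compound; 50 μM ganciclovir served as control. At 72 hpi, wells were frozen in PBS at −80 °C and thawed. DNA was denatured in NaOH/NaCl, neutralized with Tris pH 7.0, and baked onto nitrocellulose. Serial dilutions were probed 14 h at 42 °C with 32P nick-translated Towne genomic DNA and read by autoradiography; four independent experiments.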

[8] = persons on a high soy diet, estimated; ref Adlercreutz et al., 1993; cited from earlier work
HCMV = details: ≤12 μM genistein, IE1-72 protein levels at 24 hpi; ref Slobbe-van Drunen et al., 1997; cited from earlier work

EGFR, sequence (P00533 25-1210): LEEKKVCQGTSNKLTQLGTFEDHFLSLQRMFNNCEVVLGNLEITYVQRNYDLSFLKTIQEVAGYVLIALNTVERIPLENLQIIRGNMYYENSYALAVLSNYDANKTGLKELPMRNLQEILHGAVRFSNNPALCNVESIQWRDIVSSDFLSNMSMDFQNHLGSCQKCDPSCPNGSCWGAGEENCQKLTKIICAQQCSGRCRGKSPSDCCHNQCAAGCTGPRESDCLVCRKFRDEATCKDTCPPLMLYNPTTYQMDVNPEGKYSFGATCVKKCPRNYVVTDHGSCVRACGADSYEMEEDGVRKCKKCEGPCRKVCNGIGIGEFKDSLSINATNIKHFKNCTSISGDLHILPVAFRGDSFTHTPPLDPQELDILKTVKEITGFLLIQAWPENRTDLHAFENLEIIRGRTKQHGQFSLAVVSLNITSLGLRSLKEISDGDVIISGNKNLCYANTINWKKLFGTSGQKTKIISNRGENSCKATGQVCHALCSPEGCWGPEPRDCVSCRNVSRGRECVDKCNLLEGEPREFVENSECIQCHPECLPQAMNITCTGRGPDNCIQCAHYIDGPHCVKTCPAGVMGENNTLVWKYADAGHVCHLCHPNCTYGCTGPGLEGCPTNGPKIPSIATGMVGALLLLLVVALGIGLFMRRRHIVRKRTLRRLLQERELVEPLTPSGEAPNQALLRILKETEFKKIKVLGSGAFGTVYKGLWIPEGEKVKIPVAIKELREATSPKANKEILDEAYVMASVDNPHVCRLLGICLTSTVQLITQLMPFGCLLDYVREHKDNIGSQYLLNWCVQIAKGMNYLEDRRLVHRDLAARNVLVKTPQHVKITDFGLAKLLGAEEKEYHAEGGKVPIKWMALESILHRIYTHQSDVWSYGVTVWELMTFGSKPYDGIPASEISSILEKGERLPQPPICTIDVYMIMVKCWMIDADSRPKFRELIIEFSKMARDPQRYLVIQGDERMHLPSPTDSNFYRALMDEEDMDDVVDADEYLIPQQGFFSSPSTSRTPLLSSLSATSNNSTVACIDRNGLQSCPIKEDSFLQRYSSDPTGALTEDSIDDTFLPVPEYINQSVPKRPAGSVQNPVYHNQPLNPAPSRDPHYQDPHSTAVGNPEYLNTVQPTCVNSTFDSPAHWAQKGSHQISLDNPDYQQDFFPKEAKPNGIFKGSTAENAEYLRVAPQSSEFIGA

Structure (SMILES) | CC50 at 72 h [1] [µM] | CC50 at 72 h [2] [µM] | HCMV-mediated increases in steady-state levels of cdk2, cyclin E, p53, and PCNA [5] | other results
O=c1cc(-c2ccc(O)c(O)c2)oc2cc(O)cc(O)c12 [Luteolin] | > 200 | 62 ± 10 |  | 
O=c1cc(-c2ccccc2)oc2cc(O)c(O)c(O)c12 [Baicalein] | > 100 | > 100 | inhibited | Cytotoxicity in cell culture at concentration used for mechanism studies (Static HEL fibroblasts): did not display obvious cytotoxicity; Levels of all three kinetic classes of HCMV proteins ([3]; 20 μM baicalein, immunoblot 24, 48, 72 hpi): reduced to nearly background levels; HCMV induction of NF-κB (NF-κB): absent; Reversibility of antiviral effects (HCMV DNA [4]): poorly reversible; HCMV-induced EGFR phosphorylation (EGFR): reduced to background levels; Nuclear accumulation of pp65 [6]: blocked; HCMV DNA level (HCMV DNA [7]; 20 μM baicalein, 72 hpi): reduced to nearly background levels
O=c1c(-c2ccc(O)cc2)coc2cc(O)ccc12 [Daidzein] | > 200 | > 200 |  | 
O=C(O)[C@H]1O[C@@H](Oc2cc3oc(-c4ccccc4)cc(=O)c3c(O)c2O)[C@H](O)[C@@H](O)[C@@H]1O [Baicalin] | > 400 | > 400 |  | 
O=C1C[C@@H](c2ccc(O)cc2)Oc2cc(O)cc(O)c21 [Naringenin] | > 100 | > 100 |  | 
Nc1nc(O)c2ncn(COC(CO)CO)c2n1 [Ganciclovir] |  |  | not affected | 
O=c1c(O)c(-c2ccc(O)c(O)c2)oc2cc(O)cc(O)c12 [Quercetin] | > 400 | > 400 |  | 
O=c1c(O)c(-c2ccccc2)oc2cc(O)cc(O)c12 [Galangin] | > 400 | > 400 |  | 
O=c1c(-c2ccc(O)cc2)coc2cc(O)cc(O)c12 [Genistein] | > 200 | 124 ± 52 | inhibited | Cytotoxicity in cell culture at concentration used for mechanism studies (Static HEL fibroblasts): did not display obvious cytotoxicity; Steady-state serum levels [8]: 1 to 5 µM; IE1-72 level ([3]; 50 μM genistein, 24 hpi): slightly lower levels; Reduction of IE2-86 levels ([3]; 50 μM genistein, 24 hpi): ≤ 65%; UL84 and UL94 protein levels ([3]; 50 μM genistein, 48 and 72 hpi respectively): nearly background levels; Inhibition of HCMV replication (HCMV): did not inhibit; HCMV induction of NF-κB (NF-κB): absent; Reversibility of antiviral effects (HCMV DNA [4]): fully; inhibition at 50 µM (HCMV DNA [7]; Human betaherpesvirus 5, read-out: Inhibition of HCMV DNA replication): ~95%
O=c1cc(-c2ccc(O)cc2)oc2cc(O)cc(O)c12 [Apigenin] | > 100 | > 100 |  | 
